Assay results as given in ChEMBL document CHEMBL3526139, “Clinical pharmacokinetics, metabolism, and drug-drug interaction of carfilzomib” (Drug Metab Dispos, 2013).

Legend:
[1] = Drug excretion in urine of human patient with relapsed and refractory hematological malignancies treated intravenously with carfilzomib on days 1, 2, 8, 9, 15 and 16 of 28-day cycle over 2 to 10 mins by LC-MS/MS analysis; type: ADME; conditions: in vivo, iv
Plasma = assay: Drug level in plasma of human patient with relapsed and refractory hematological malignancies treated intravenously with carfilzomib on days 1, 2, 8, 9, 15 and 16 of 28-day cycle over 2 to 10 mins by LC-MS/MS analysis; type: ADME; conditions: iv
Homo sapiens = assay: Ratio of compound AUC (infinity) to carfilzomib AUC (infinity) in human multiple myeloma patient with normal renal function treated with carfilzomib at 15 mg/m'2, iv on days 1, 2, 8, 9, 15 and 16 of 28-day cycle over 2 to 10 mins by LC-MS/MS analysis; type: ADME, organism-based; conditions: in vivo
CYP3A [2] = target: T1, CYP3A (Homo sapiens, UniProt P08684+P20815+P24462+Q9HB55); assay: Inhibition of CYP3A in human liver microsomes treated with carfilzomib by LC-MS/MS analysis; type: ADME
CYP3A [3] = target: T1, CYP3A; assay: Time-dependent inhibition of CYP3A in human liver microsomes preincubated for 30 mins with carfilzomib by LC-MS/MS analysis; type: ADME; conditions: liver microsomes
Procedure, shortened: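 Pooled HLM (16 donors) given carfilzomib 0.01–10 µM in duplicate at 37°C with a 30-min preincubation before probe substrate was added. Substrate was set near Km (testosterone Km 100 µM; midazolam Km 3.8 µM). Protein was 0.1 mg/mL, or 0.05 mg/mL with midazolam. Metabolite formation was read by LC-MS/MS after 5 min and expressed relative to 0.5% acetonitrile controls to give IC50.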

Cytochrome P450 3A = Cytochrome P450 3A (Homo sapiens, UniProt P08684+P20815+Q9HB55+P24462); assay: Inhibition of CYP3A in human liver microsomes treated with […] up to 30 uM by LC-MS/MS analysis; type: ADME
Procedure, shortened: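 Metabolites were tested for CYP3A inhibition in HLM at 0.04–30 µM, with or without a 30-min preincubation. Midazolam or testosterone substrate was used with a 5-min reaction and LC-MS/MS read-out.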

[4] = Tmax in solid tumor patient at 2 mg, po administered as single dose followed by co-treatment with 27 mg/m2, iv carfilzomib over 2 to 10 mins on days 1, 2, 8, 9, 15 and 16 of single 28-day cycle measured on day 16; type: ADME, organism-based; conditions: human, in vivo
Procedure, shortened: (§1)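 Oral midazolam 2 mg single dose on Day -7, then 2 mg given immediately after IV carfilzomib (27 mg/m2, 2–10 min infusion) on Days 1 and 16. Plasma sampled pre-dose and 5, 10, 30 min, 1–24 h post-midazolam. Midazolam measured by liquid-liquid extraction (methyl tert-butyl ether) and LC-MS/MS, range 0.100–100 ng/mL, d4-midazolam internal standard. Tmax derived noncompartmentally.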

[5] = AUC(last) in solid tumor patient at 2 mg, po administered as single dose measured on day 7; conditions: human, plasma
[6] = AUC(infinity) in solid tumor patient at 2 mg, po administered as single dose measured on day 7; conditions: human, plasma
[7] = Tmax in solid tumor patient at 2 mg, po administered as single dose followed by co-treatment with 27 mg/m2, iv carfilzomib over 2 to 10 mins on days 1, 2, 8, 9, 15 and 16 of single 28-day cycle measured on day 1; type: ADME, organism-based; conditions: human, in vivo; procedure, shortened: as §1
[8] = Half life in solid tumor patient at 2 mg, po administered as single dose followed by co-treatment with 27 mg/m2, iv carfilzomib over 2 to 10 mins on days 1, 2, 8, 9, 15 and 16 of single 28-day cycle measured on day 1; conditions: human, in vivo
clinical [9] = conditions: human, plasma, po
clinical [10] = conditions: human, plasma, po; remark: listed apart in the source
clinical [11] = conditions: human, in vivo, po
clinical [12] = conditions: human, plasma, po, 2 mg
clinical [13] = conditions: human, in vivo, po; remark: listed apart in the source
clinical [14] = conditions: human, plasma, po; remark: listed apart in the source
clinical [15] = conditions: human, plasma, po; remark: listed apart in the source
clinical [16] = conditions: human, plasma, po; remark: listed apart in the source
clinical [17] = conditions: human, in vivo, po; remark: listed apart in the source
clinical [18] = conditions: human, plasma, po; remark: listed apart in the source

CC(C)CC(NC(=O)C(CCc1ccccc1)NC(=O)CN1CCOCC1)C(=O)NC(Cc1ccccc1)C(=O)NC(CC(C)C)C(=O)C(C)(O)CO (stereo not drawn)
Drug excretion [1]: metabolite_detected
Drug metabolism (Plasma): metabolite_detected
Ratio (Homo sapiens): 0.28
IC50 (CYP3A [2]): > 30 µM
IC50 at 30 min (CYP3A [3]): 1.8 µM

O=C(CN1CCOCC1)NC(CCc1ccccc1)C(=O)O (stereo not drawn)
Drug excretion [1]: metabolite_detected
Drug metabolism (Plasma): metabolite_detected
Ratio (Homo sapiens): 1.2
inhibition (INH) (Cytochrome P450 3A): Not Active

CC(C)CC(NC(=O)C(CCc1ccccc1)NC(=O)CN1CCOCC1)C(=O)O (stereo not drawn)
Drug excretion [1]: metabolite_detected
Drug metabolism (Plasma): metabolite_detected
Ratio (Homo sapiens): 0.11
inhibition (INH) (Cytochrome P450 3A): Not Active

Cc1ncc2n1-c1ccc(Cl)cc1C(c1ccccc1F)=NC2 [MIDAZOLAM]
Tmax [4]: 0.8 h
AUC(0-t) [5]: 49.8 ng·h/mL
AUC(0-inf) [6]: 54.3 ng·h/mL
Tmax [7]: 0.7 h
half-life [8]: 6.3 h
AUC(0-t) (clinical [9]): 48.4 ng·h/mL
AUC(0-inf) (clinical [10]): 59.9 ng·h/mL
half-life (clinical [11]): 5.5 h
AUC(0-t) at 12 h (clinical [12]): 42.5 ng·h/mL
Cmax (clinical [13]): 15.7 ng/mL
AUC(0-t) (clinical [14]): 47.3 ng·h/mL
AUC(0-t) (clinical [15]): 40.3 ng·h/mL
AUC(0-inf) (clinical [16]): 51.5 ng·h/mL
Cmax (clinical [17]): 16 ng/mL
AUC(0-t) (clinical [18]): 48.4 ng·h/mL
